Reference: ChEMBL document CHEMBL1140989, “Synthesis, penetrability and intracellular targeting of fluorescein-tagged peptoids and peptide-peptoid hybrids” (Bioorg Med Chem, 2009)
Square brackets hold non-standard residues; d marks the D form. Peptide text beside a SMILES is read from it. * marks the point of attachment. X1 = O=C(O)c1cc(C(=O)*)ccc1-c1c2ccc(=O)cc-2oc2cc(O)ccc12; Gly(N-(CH2)6NH2) = NCCCCCCNCC(=O)O; Ahx = NCCCCCC(=O)O

Assays:
Type in all cases: cell-based
HeLa = assay: Cytotoxicity against human HeLa cells after 24 hrs by MTT assay
How it was run: (§1)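 Cells kept in 10 µM peptoid in medium. Viability read by MTT 24 h after compound addition, absorbance at 570 nm.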

K562 = assay: Cytotoxicity against human K562 cells after 24 hrs by MTT assay; settings: k562, 24 h; how it was run: as §1
L929 = assay: Cytotoxicity against mouse L929 cells after 24 hrs by MTT assay; settings: l929, 24 h; how it was run: as §1

Measured: Activity

NCCCCCCN(CC(N)=O)C(=O)CN(CCCCCCN)C(=O)CN(CCCCCCN)C(=O)CCCCCNC(=O)c1ccc(-c2c3ccc(=O)cc-3oc3cc(O)ccc23)c(C(=O)O)c1
Non-toxic: all assays above

NCCCCCCN(CC(N)=O)C(=O)CCCCCNC(=O)c1ccc(-c2c3ccc(=O)cc-3oc3cc(O)ccc23)c(C(=O)O)c1
Non-toxic: all assays above

NCCCCCCN(CC(N)=O)C(=O)CN(CCCCCCN)C(=O)CN(CCCCCCN)C(=O)CN(CCCCCCN)C(=O)CN(CCCCCCN)C(=O)CCCCCNC(=O)c1ccc(-c2c3ccc(=O)cc-3oc3cc(O)ccc23)c(C(=O)O)c1
Non-toxic: all assays above

NCCCCCCN(CC(N)=O)C(=O)CN(CCCCCCN)C(=O)CN(CCCCCCN)C(=O)CN(CCCCCCN)C(=O)CN(CCCCCCN)C(=O)CN(CCCCCCN)C(=O)CN(CCCCCCN)C(=O)CCCCCNC(=O)c1ccc(-c2c3ccc(=O)cc-3oc3cc(O)ccc23)c(C(=O)O)c1 ({X1-Ahx}-[Gly(N-(CH2)6NH2)][Gly(N-(CH2)6NH2)][Gly(N-(CH2)6NH2)][Gly(N-(CH2)6NH2)][Gly(N-(CH2)6NH2)][Gly(N-(CH2)6NH2)][Gly(N-(CH2)6NH2)]-NH2)
Non-toxic: all assays above
